Compound activity (PubChem BioAssay)
In the library only some 2.9% were active in any assay of this set; here they are far more common.
PAX8 inh HTS – PAX8 transcriptional activity inhibition; RMG-I TPO-luciferase reporter, SteadyGlo, 24 h; inhibition, % at 12.6 µM; 360,000 tested, 1.2% active; AID 652154;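 active = mean replicate inhibition at least 60% with every replicate also reaching 60%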;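 also: luciferase light reporting Pax8 driven TPO promoter activity; plate controls were median of neutral control wells for no effect and mitoxantrone controls for full effect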
Cneo AK release – Cryptococcus neoformans lysis via adenylate kinase release; C. neoformans lysis, adenylate kinase release luminescence, 4 h; normalised: neutral wells 0, clomiphene wells 100; lysis activity, % at 15 µM; 360,000 tested, 0.2% active;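 active = mean lysis activity across replicates of at least 80%, whatever share of replicates individually reach that level; inactive = mean lysis activity below 80%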
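Material – Cryptococcus neoformans yeast cells · Quantity – 5 × 10^6 yeast cells/mL · Buffer or medium – YPD medium · Compound – single dose · Timing – 4 h static compound exposure, 37 °C, read 1 h post-reagent · Signal – adenylate kinase release luminescence · Read-out basis – lysis from increased AK signal · Benchmarks – Clomiphene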
GSIS activator – primary screen for activators of insulin secretion dependent on glucose, INS-1E cells, GLuc reporter luminescence; AID 743287; INS-1E GLuc reporter insulin secretion, 2-3 h; activation, % at 16.6 µM; 370,000 tested, 0.61% active;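 active = lowest replicate activation of at least 40%, so every replicate reaches that level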;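 also: 0% = median of neutral control wells and 100% = median of IBMX positive control wells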
Env fusion inh – HIV envelope-mediated fusion inhibition; HeLa-JRFL Env/CEM21 cell fusion, luciferase; inhibition, % at 12.3 µM; 360,000 tested, 1.1% active;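 active = mean replicate inhibition score of at least 50 and every replicate individually at or above 50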;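 also: 0% = plate neutral controls and 100% = maraviroc near 300 nM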
dFosB act – activators of mouse delta FosB homodimer; P13346; purified delta FosB, TAMRA-CDK5 oligo fluorescence polarization; percent of positive-control signal above neutral wells; activation, % at 25 µM; 340,000 tested, 0.99% active; AID 493131;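 active = mean activation above about 17%, with every replicate also reaching it, limit read from the data, passing the limit was not always enough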
Target sequence (P13346 whole entry, looked up): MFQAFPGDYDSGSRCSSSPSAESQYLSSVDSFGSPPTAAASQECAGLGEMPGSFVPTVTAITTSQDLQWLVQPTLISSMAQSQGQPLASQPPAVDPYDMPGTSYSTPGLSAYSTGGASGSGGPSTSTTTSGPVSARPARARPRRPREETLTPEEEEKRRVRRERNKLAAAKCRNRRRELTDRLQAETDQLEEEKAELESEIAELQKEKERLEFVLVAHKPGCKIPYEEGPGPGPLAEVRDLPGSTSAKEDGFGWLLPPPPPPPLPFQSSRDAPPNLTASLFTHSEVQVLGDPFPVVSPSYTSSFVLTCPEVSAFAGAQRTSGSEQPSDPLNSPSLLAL
CDK5 p35 inh – CDK5/p35 (human) kinase inhibition; Recombinant CDK5/p35, ADP-Glo luminescence, 60 min; inhibition, % at 10 µM; 330,000 tested, 0.01% active; AID 488839;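 active = highest replicate inhibition of at least 50% and at least 75% of replicates reaching 50%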;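 also: plate controls were DMSO neutral control for no effect and GW8510 at 10 µM for full effect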
Numbers without * were called inactive; ? = inconclusive; / = not tested or not shown; [ ] = dose if it differs, or a comment.

SMILES	PAX8 inh HTS	Cneo AK release	GSIS activator	Env fusion inh	dFosB act	CDK5 p35 inh
COc1ccc(CNc2nc3c(c(=O)n(Cc4ccc(Br)cc4)c(=O)n3C)n2C)cc1	84*	-12	/	23	-1	-1
C[C@@H]1CN([C@H](C)CO)C(=O)c2cc(NC(=O)CCC(F)(F)F)ccc2O[C@@H]1CN(C)S(=O)(=O)c1ccccc1	-2	0	14	/	/	/
COc1cccc(/C=N/Nc2ncnc3c2[nH]c2ccc(C)cc23)c1OC	-8	/	-5	25	4	-1
CN(C)c1ccc2nc3ccc(=O)cc-3sc2c1	/	-3	/	66*	/	/
Cc1ccc(-c2ccc(C3[C@@H]4CN(Cc5ccccc5)C[C@H]3N4)cc2)cc1 (some centres not stated)	/	/	-3	/	/	/
O=C(NCc1ccco1)c1ccc(Cn2c(=O)c3ccccc3n(Cc3ccc(Cl)cc3)c2=O)cc1	/	-2	/	119*	-6	-1
COCCNC(=O)C1(C)CCCN(C(=O)c2ccc3c(c2)CCO3)C1 (configuration not stated)	-5	-2	/	59*	/	/
C[C@H]1CN([C@@H](C)CO)C(=O)c2ccccc2-c2ccccc2CO[C@@H]1CN(C)C(=O)CCC(F)(F)F	-3	/	3	57*[16.7 µM]	/	/
CS(=O)(=O)N1CC(=O)N2[C@@H](CO)[C@H](c3ccc(C#CCC4CCCC4)cc3)[C@@H]2C1	-2	/	6	/	/	/
Cc1ccc(C)c(N(C(=O)c2nsc(Cl)c2Cl)C(C(=O)NC2CCCC2)c2ccc(O)cc2)c1 (configuration not stated)	/	0	-36	89*	1	/
COc1ccccc1N=c1scc(-c2ccc3c(c2)NC(=O)CO3)n1CC1CCCO1 (configuration not stated)	/	-1	/	/	-11	0
COc1cc(OC)cc(-c2c(C#Cc3ccsc3)c3cc(-c4ccc5[nH]ccc5c4)ccc3n2C)c1	11	-1	-2	-21	23*	0
C[C@@H]1CN([C@@H](C)CO)C(=O)c2cc(-c3cncnc3)cnc2O[C@H]1CN(C)C(=O)Cc1ccccc1	-12	80*	6	4[16.7 µM]	/	/
CCOCCCNCC(=O)NC1(C)C2CCC(C2)C1(C)C (configuration not stated)	9	1	/	3	-5	1
Cc1ccc(-n2sc3ccccc3c2=O)cc1	-50	/	6	25	-3	1
CCOc1ncccc1C(=O)Nc1ncc(C)s1	4	/	110*	-8	-14	1
COc1ccccc1Nc1c2ccccc2nc2ccccc12	15	1	13	57*	37*	0
COc1ccc2[nH]c(=O)c(CN(Cc3cccs3)S(=O)(=O)c3cccc4nsnc34)cc2c1	/	-1	/	70*	-1	1
CC(C)(C)c1ccc(-c2cn(-c3ccc(Br)cc3)c3[n+]2CCCS3)cc1	95*	/	-51	?	-11	0
C=C1C(=O)OC2/C=C(/C)CC/C=C(/C)CCC12 (configuration not stated)	98*	4	/	-18[16.7 µM]	/	/
Cn1nnnc1Sc1ncnc2scc(-c3cccc(Br)c3)c12	91*	0	36	-106	-2	1
CN[C@H]1C[C@@H](c2ccccc2)N(C(C)=O)C[C@H]1CO	-1	0	42*	11	/	/
Cc1noc(C)c1NC(=O)Nc1ccc2c(c1)C(=O)N([C@@H](C)CO)C[C@H](C)[C@@H](CN(C)Cc1ccc(C(F)(F)F)cc1)OCCCC[C@@H](C)O2	6	2	-5	-19[16.7 µM]	/	/
O=C(NN=Cc1ccco1)C(=O)Nc1cccc(C(F)(F)F)c1	-5	/	1	-27	/	/
C[C@@H]1CN([C@H](C)CO)C(=O)c2cc(NS(=O)(=O)c3cn(C)cn3)ccc2O[C@H]1CN(C)S(=O)(=O)c1ccccc1	/	2	22	11[16.7 µM]	/	/
SMILES	PAX8 inh HTS	Cneo AK release	GSIS activator	Env fusion inh	dFosB act	CDK5 p35 inh
C[C@H](CO)N1C[C@H](C)[C@H](CN(C)S(=O)(=O)c2ccccc2)Oc2ccc(NS(=O)(=O)c3cccs3)cc2CC1=O	4	3	-15	64*[16.7 µM]	/	/
O=C(CCNC(=O)c1ccccc1Cl)Nc1ccc(Br)c(C(F)(F)F)c1	5	9	-2	11	1	1
CN(C)C(=O)c1ccc(-c2ccc([C@H]3[C@H](CO)N4CCCCN(Cc5cncnc5)C[C@@H]34)cc2)cc1	-13	-1	13	/	/	/
Cc1noc(C)c1S(=O)(=O)Nc1ccc2c(c1)C(=O)N([C@H](C)CO)C[C@H](C)[C@H](CN(C)Cc1ccc(Cl)c(Cl)c1)OCCCC[C@@H](C)O2	-12	2	-13	-38[16.7 µM]	/	/
COc1ccc(CN(C)C[C@@H]2Oc3c(NC(=O)c4ccc(-c5nccs5)cc4)cccc3C(=O)N([C@H](C)CO)C[C@H]2C)cc1	11	0	-28	/	/	/
CCCCC1Cc2[nH]c(=S)[nH]c(=O)c2C(c2ccc(F)cc2)O1 (configuration not stated)	95*	1	0	-4	/	/
C[C@@H]1CCCCO[C@H](CN(C)C(=O)Nc2cccc3ccccc23)[C@@H](C)CN([C@H](C)CO)C(=O)c2cc(NC(=O)CCCCCC(=O)Nc3ccccc3N)ccc2O1	3	-2	15	14[16.7 µM]	/	/
COc1ccc(NC(=O)N2CCCCN3[C@H](C2)[C@H](c2ccc(C#Cc4ccccc4)cc2)[C@@H]3CO)cc1	17	-3	/	/	/	/
O=C(O)c1ccc(-n2nnnc2SCc2cccc(Br)c2)cc1	8	2	63*	-21	-12	-1
C[C@H]1CN([C@@H](C)CO)C(=O)c2c(c3ccccc3n2C)-c2ccccc2CO[C@H]1CN(C)C(=O)CCN(C)C	-40	45	20	20[16.7 µM]	/	/
COc1ccc(S(=O)(=O)N[C@@H]2CC[C@H](CCn3cc(C(C)C)nn3)O[C@H]2CO)cc1	6	-5	-5	5[16.7 µM]	/	/
C[C@H](CO)N1C[C@H](C)[C@H](CN(C)C(=O)Cc2ccncc2)Oc2ncc(C#C[C@@H](C)O)cc2C1=O	34	3	22	-7[16.7 µM]	/	/
CC(C)(C)c1ccc(-c2cc(-c3ccccc3O)[nH]n2)cc1	-77	-12	68*	-349	-7	0
